# How the values were obtained:
# Trypanosoma brucei [1] = test: Percentage of activity against Trypanosoma brucei at 6.25 uM; type: functional
# In short: (§1)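 Bloodstream-form T. brucei in HMI-9 medium, 10 000 parasites/well, exposed to 12.5, 6.25, 3.13 and 1.56 µM drug for 4 days. Read-out is % inhibition of parasite multiplication. Macrophage toxicity judged on mouse primary peritoneal macrophages.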
# Leishmania infantum [2] = test: Percentage of activity against Leishmania infantum 6.25 uM; type: functional
# In short: (§2)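 Starch-stimulated mouse peritoneal macrophages, 30 000/well, infected after 24 h with spleen-derived L. infantum amastigotes (10:1) together with 2-fold drug dilutions (12.5–1.56 µM). Incubated 7 days at 37 °C, 5% CO2. Wright-stained slides scored microscopically as % reduction of total parasite load or of infected macrophages. Uninfected treated cultures judged microscopically for macrophage toxicity.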
# Leishmania infantum [3] = test: Percentage of activity against Leishmania infantum at 3.13 uM; type: functional; in short: as §2
# Trypanosoma brucei [4] = test: Percentage of activity against Trypanosoma brucei at 1.56 uM; type: functional; in short: as §1
# Plasmodium falciparum = test: In vitro sensitivity for Plasmodium falciparum FcB1R; type: functional, organism-based
# In short: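 Asynchronous P. falciparum cultures in human erythrocytes (0.5% parasitemia, 1% haematocrit) exposed to serially diluted drug for 24 h at 37 °C. [3H]hypoxanthine (0.5 µCi/well) then added for a further 24 h. Uptake compared with drug-free controls on the same plate. IC50 taken from the concentration–response curve, averaged over independent experiments. DMSO ≤0.1%.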
# Leishmania infantum [5] = test: In Vitro evaluation for the percentage of activity towards Leishmania infantum at 12.5 uM Concentration; type: functional; in short: as §2
# Leishmania infantum [6] = test: Percentage of activity against Leishmania infantum at 1.56 uM; type: functional; in short: as §2
# MRC5 [7] = test: Cytotoxicity on MRC-5 cells at 25 uM; type: functional; conditions: Homo sapiens
# In short: (§3)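 MRC-5 human diploid embryonic lung cells seeded at 5 000/well, washed after 24 h, then given 2-fold drug dilutions (25, 12.5, 6.25, 3.13 µM) in RPMI + 5% FCS, final DMSO below 0.5%. Incubated 7 days at 37 °C, 5% CO2. MTT colorimetric read-out, scored as % reduction of absorbance at 540 nm versus untreated controls.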
# Trypanosoma brucei [8] = test: Percentage of activity against Trypanosoma brucei at 3.13 uM; type: functional; in short: as §1
# Trypanosoma cruzi [9] = test: Percentage of activity against Trypanosoma cruzi at 6.25 uM Concentration; type: functional
# In short: (§4)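 Mouse peritoneal macrophages, 30 000/well, infected after 24 h with about 100 000 T. cruzi trypomastigotes per well plus 2-fold drug dilutions (12.5–1.56 µM). Incubated 4 days at 37 °C, 5% CO2. Methanol-fixed, Giemsa-stained and scored microscopically as % reduction of total parasite load (free trypomastigotes plus intracellular amastigotes) versus untreated controls.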
# Trypanosoma cruzi [10] = test: Percentage of activity against Trypanosoma cruzi at 1.56 uM; type: functional; in short: as §4
# MRC5 [11] = test: Cytotoxicity on MRC-5 cells at 12.5 uM; type: functional; conditions: Homo sapiens; in short: as §3
# Trypanosoma cruzi [12] = test: Percentage of activity against Trypanosoma cruzi at 3.13 uM; type: functional; in short: as §4
# MRC5 [13] = test: Cytotoxicity on MRC-5 cells at 3.13 uM; type: functional; conditions: Homo sapiens; in short: as §3
# Trypanosoma cruzi [14] = test: Percentage of activity against Trypanosoma cruzi at 12.5 uM; type: functional; in short: as §4
# Trypanosoma brucei [15] = test: Percentage of activity against Trypanosoma brucei at 12.5 uM; type: functional; in short: as §1
# MRC5 [16] = test: Cytotoxicity on MRC-5 cells at 6.25 uM; type: functional; conditions: Homo sapiens; in short: as §3
# Leishmania infantum [17] = test: Percentage of activity against Leishmania infantum at 12.5 uM Concentration; Toxic upon mouse primary peritoneal macrophages; type: functional, organism-based; in short: as §2
# Leishmania infantum [18] = test: Percentage of activity against Leishmania infantum at 6.25 uM; Toxic upon mouse primary peritoneal macrophages; type: functional, organism-based; in short: as §2
# Trypanosoma cruzi [19] = test: In Vitro evaluation for the percentage of activity towards Trypanosoma cruzi at 6.25 uM Concentration; Toxic upon mouse primary peritoneal macrophages; type: functional, organism-based; in short: as §4
# Trypanosoma cruzi [20] = test: Percentage of activity against Trypanosoma cruzi at 12.5 uM; Toxic upon mouse primary peritoneal macrophages; type: functional, organism-based; in short: as §4
SMILES,IC50 (Plasmodium falciparum),Inhibition of parasite multiplication (Trypanosoma brucei [1]),Antileishmanial activity (% reduction of parasite load) (Leishmania infantum [2]),Percent antileishmanial activity (reduction of parasite load) (Leishmania infantum [3]),Percent inhibition of parasite multiplication (Trypanosoma brucei [4]),Percent inhibition of Leishmania infantum (Leishmania infantum [5]),Antileishmanial activity (% reduction of parasite load) (Leishmania infantum [6]),cytotoxicity at 25 µM (MRC5 [7]),Parasite growth inhibition (Trypanosoma brucei [8]),Reduction of T. cruzi parasite load (Trypanosoma cruzi [9]),Parasite load reduction (Trypanosoma cruzi [10]),cytotoxicity at 12.5 µM (MRC5 [11]),Reduction of T. cruzi parasite load (Trypanosoma cruzi [12]),cytotoxicity at 3.13 µM (MRC5 [13]),T. cruzi parasite load reduction (Trypanosoma cruzi [14]),Inhibition of parasite multiplication (Trypanosoma brucei [15]),cytotoxicity at 6.25 µM (MRC5 [16]),Cytotoxicity (Leishmania infantum [17]),Cytotoxicity (Leishmania infantum [18]),Cytotoxicity (Trypanosoma cruzi [19]),other results
COc1ccc2nc3cc(Cl)ccc3c(NCCCCN(CCCNc3c4ccc(Cl)cc4nc4ccc(OC)cc34)C(=O)C(C)NC(=O)OC(C)(C)C)c2c1 (stereo not drawn),330 nM,100%,40%,20%,100%,70%,0%,100%,100%,70%,0%,100%,20%,0%,90%,100%,0%,–,–,–,–
COc1ccc2nc3cc(Cl)ccc3c(NCCCN(CCCNc3c4ccc(Cl)cc4nc4ccc(OC)cc34)C(=O)C(N)CN)c2c1 (stereo not drawn),> 500 nM,100%,–,0%,99%,–,0%,0%,100%,–,0%,0%,40%,0%,–,–,0%,Toxic,Toxic,Toxic,Cytotoxicity (Trypanosoma cruzi [20]): Toxic
COc1ccc2nc3cc(Cl)ccc3c(NCCCN(CCCNc3c4ccc(Cl)cc4nc4ccc(OC)cc34)C(=O)C(CC(=O)O)NC(=O)OC(C)(C)C)c2c1 (stereo not drawn),> 500 nM,100%,0%,0%,100%,0%,0%,0%,100%,0%,0%,0%,0%,0%,80%,100%,0%,–,–,–,–
COc1ccc2nc3cc(Cl)ccc3c(NCCCN(CCCNc3c4ccc(Cl)cc4nc4ccc(OC)cc34)C(=O)CCC(=O)N3CCOCC3)c2c1,436 nM,100%,0%,0%,100%,0%,0%,60%,100%,0%,0%,20%,0%,0%,60%,100%,0%,–,–,–,–
COc1ccc2nc3cc(Cl)ccc3c(NCCCN(CCCNc3c4ccc(Cl)cc4nc4ccc(OC)cc34)C(=O)C(CN)NC(=O)OC(C)(C)C)c2c1 (stereo not drawn),307 nM,100%,–,0%,99%,–,0%,39%,100%,–,0%,37%,40%,0%,–,–,0%,Toxic,Toxic,Toxic,Cytotoxicity (Trypanosoma cruzi [20]): Toxic

# The next molecules have a lower IC50 (Plasmodium falciparum) than those just listed; values first:
IC50 (Plasmodium falciparum),SMILES,Inhibition of parasite multiplication (Trypanosoma brucei [1]),Antileishmanial activity (% reduction of parasite load) (Leishmania infantum [2]),Percent antileishmanial activity (reduction of parasite load) (Leishmania infantum [3]),Percent inhibition of parasite multiplication (Trypanosoma brucei [4]),Percent inhibition of Leishmania infantum (Leishmania infantum [5]),Antileishmanial activity (% reduction of parasite load) (Leishmania infantum [6]),cytotoxicity at 25 µM (MRC5 [7]),Parasite growth inhibition (Trypanosoma brucei [8]),Reduction of T. cruzi parasite load (Trypanosoma cruzi [9]),Parasite load reduction (Trypanosoma cruzi [10]),cytotoxicity at 12.5 µM (MRC5 [11]),Reduction of T. cruzi parasite load (Trypanosoma cruzi [12]),cytotoxicity at 3.13 µM (MRC5 [13]),T. cruzi parasite load reduction (Trypanosoma cruzi [14]),Inhibition of parasite multiplication (Trypanosoma brucei [15]),cytotoxicity at 6.25 µM (MRC5 [16]),Cytotoxicity (Leishmania infantum [17]),Cytotoxicity (Leishmania infantum [18]),Cytotoxicity (Trypanosoma cruzi [19]),other results
270 nM,COc1ccc2nc3cc(Cl)ccc3c(NCCCN(CCCNc3c4ccc(Cl)cc4nc4ccc(OC)cc34)C(=O)CCC(=O)O)c2c1,95%,0%,0%,60%,0%,0%,0%,80%,0%,0%,0%,0%,0%,0%,100%,0%,–,–,–,–
247 nM,COc1ccc2nc3cc(Cl)ccc3c(NCCCN(CCCNc3c4ccc(Cl)cc4nc4ccc(OC)cc34)C(=O)C(CO)NC(=O)OC(C)(C)C)c2c1 (stereo not drawn),100%,0%,0%,100%,40%,0%,0%,100%,20%,0%,0%,0%,0%,80%,100%,0%,–,–,–,–
232 nM,COc1ccc2nc3cc(Cl)ccc3c(NCCCN(CCCNc3c4ccc(Cl)cc4nc4ccc(OC)cc34)C(=O)C(C)NC(=O)OCC3c4ccccc4-c4ccccc43)c2c1 (stereo not drawn),100%,–,40%,100%,–,0%,100%,100%,–,0%,100%,0%,100%,–,100%,100%,Toxic,Toxic,Toxic,Cytotoxicity (Trypanosoma cruzi [20]): Toxic
92 nM,COc1ccc2nc3cc(Cl)ccc3c(NCCCN(CCCNc3c4ccc(Cl)cc4nc4ccc(OC)cc34)C(=O)CNC(=O)OC(C)(C)C)c2c1,100%,60%,40%,100%,80%,0%,100%,100%,40%,0%,100%,0%,0%,80%,100%,20%,–,–,–,–
16 nM,COc1ccc2nc3cc(Cl)ccc3c(NCCCCCCNc3c4ccc(Cl)cc4nc4ccc(OC)cc34)c2c1,100%,0%,0%,90%,40%,0%,100%,99%,40%,0%,90%,0%,20%,70%,100%,80%,–,–,–,–

# From ChEMBL document CHEMBL1133105, “Antimalarial, antitrypanosomal, and antileishmanial activities and cytotoxicity of bis(9-amino-6-chloro-2-methoxyacridines): influence of the linker” (J Med Chem, 2000)
